This is a sample that favours compounds with a hit; in the whole collection about 3.9% have one here.
CHOP inh = inhibitors of CHOP induction in ER stress response; CHO-K1 CHOP-promoter luciferase, tunicamycin-induced, 15-18 h; 220,000 compounds, 3.8% hits; inhibition, % at 10 µM;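 active means compounds that reduced the stress-induced luciferase reporter signal by more than about 70% of percent inhibition, limit read from the data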
697 NFkB inh = inhibitors of the PMA/ionomycin-induced NF-kB reporter in 697 B cells | 697 B-cell NF-kB luciferase reporter, 16 h | 330,000 compounds, 0.33% hits | AID 435022 | inhibition, % at 4 µM; in the data active means inhibition above about 35%
UPR CHOP act = activators of apoptotic arm of unfolded protein response (CHOP); 330,000 compounds, 0.34% hits; CHO-CHOP luciferase reporter, UPR activation, luminescence; percent of tunicamycin response over DMSO baseline; activation, % at 10 µM;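 active means at 10 µM dose, activation of 40% or more, normalized to positive control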
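Assay system: CHO-CHOP cells, stable luciferase reporter of PERK-eIF2a-CHOP signalling / Buffer or medium: F12 plus 10% serum / Compound dosing: one dose, 10 µM in 0.5% DMSO / Times: 6 h compound treatment, 37 °C / Technique: luciferase luminescence / Read-out: % reporter activation, DMSO baseline versus tunicamycin full activation / Benchmarks: tunicamycin and DMSO controls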
XBP1 UPR activ = activators of adaptive arm of unfolded protein response (XBP1) | 330,000 compounds, 0.33% hits | CHO-XBP1 luciferase reporter, IRE1-XBP1 UPR activation, luminescence; percent of tunicamycin response, DMSO as zero | activation, % at 20 µM;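 active means versus positive control, 20 µM dose yields 30% or more activation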
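Material: CHO-XBP1 cells stably carrying IRE1-XBP1-driven luciferase reporter / Amount: 1000 cells per well / Compound: 20 µM, 1% DMSO / Times: 6 h treatment, 37 °C / Detection: luciferase luminescence / Measure: % activation of reporter signal versus tunicamycin and DMSO controls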
Gli-Sufu block = antagonists of Gli-Sufu signaling; AID 588413; inhibition, % at 5 µM; 340,000 compounds, 0.74% hits; Sufu-KO-LIGHT fibroblasts, Gli luciferase reporter luminescence;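 active means inhibition above about 55%, limit read from the data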
Jurkat NFkB inh = inhibitors of the PMA/ionomycin-induced NF-kB reporter in Jurkat cells; AID 435003; inhibition, % at 4 µM; 330,000 compounds, 0.53% hits; PMA/ionomycin-induced NF-kB luciferase reporter, luminescence; in the data active means inhibition above about 50%
Jurkat NFkB conf = inhibitors of the PMA/ionomycin-induced NF-kB reporter in Jurkat cells, retest | inhibition, % at 4 µM | AID 435020 | Jurkat NF-kB luciferase, 16 h | 2,700 compounds, 27% hits | shares compounds with Jurkat NFkB inh;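 active means inhibition reaching about 45% at 4 µM in either replicate, limit read from the data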
Large screens that a line does not name were inactive (follow-up assays come after a bar, where shown).

COC(=O)c1ccc2nc(NC(=O)C(C)C)sc2c1	none
CCCCCCCCn1cnc2c(N)c(C)c(C)cc21	CHOP inh 81.0, Jurkat NFkB inh 74.7 | Jurkat NFkB conf inactive
C=C(C)COc1ccc(-c2[nH]ncc2-c2ccc(Br)cc2)c(O)c1	CHOP inh 105.7, Jurkat NFkB inh 58.8 | Jurkat NFkB conf inactive
O=C(NC12CC3CC(CC(C3)C1)C2)c1ccc(-c2ccc(Cl)cc2)o1	none | Jurkat NFkB conf inactive
CN(C)CCCO[C@@H]1[C@H]2OC(C)(C)O[C@H]2O[C@@H]1[C@H](O)CO	none (no result: CHOP inh)
O=c1cc(-c2cccc(F)c2)[nH]c2ccccc12	Jurkat NFkB inh 72.4 | Jurkat NFkB conf 62.2
CC(=O)c1ccc(NC(=O)c2noc3c2CCCCC3)cc1	none | Jurkat NFkB conf inactive
Cc1cc(N2CCOCC2)ccc1/C=C1\SC(=O)N(C(C)C)C1=O	none | Jurkat NFkB conf inactive
Cc1ccc2nc(N/N=C\c3ccc([N+](=O)[O-])o3)nc(-c3ccccc3)c2c1	none
C/C(=N\NC1=NCCN1)c1ccc(Cl)cc1	none
CC(=O)N(C)C1=C(N2CCOCC2)C(=O)c2ccccc2C1=O	Jurkat NFkB inh 87 | Jurkat NFkB conf 79
CC(=Nc1ccc(C)cc1C)c1sc2ccccc2c1O	none | Jurkat NFkB conf inactive
Cn1cccc1/C=C1\SC(=Nc2ccc(O)cc2)NC1=O	Jurkat NFkB inh 56 | Jurkat NFkB conf inactive
C=CCC(O)(CC=C)CNC(=O)C1CCC(=O)N(CCCc2ccccc2)C1 (configuration not stated)	none (no result: CHOP inh)
COc1ccc(/C=C/c2c(-c3ccc(OC)cc3)oc3ccc(-c4ccc(OC)cc4)cc23)cc1	none (no result: CHOP inh)
COc1ccccc1NC(=O)c1nc[nH]c1C(=O)Nc1ccccc1OC	Jurkat NFkB inh 51 | Jurkat NFkB conf inactive
CCCCn1cnc2c(sc3nc4c(cc32)CSC(C)(C)C4)c1=O	none | Jurkat NFkB conf inactive
O=C(NCC(c1ccco1)N1CCc2ccccc21)c1ccccc1F (configuration not stated)	none (no result: CHOP inh)
COCCNC(=O)c1ccc2c3n(nc2c1)-c1ccccc1CO3	none
O=C(COC(=O)Cn1cnc2ccccc2c1=O)Nc1ccccc1OC(F)F	none (no result: CHOP inh)
CC(=O)c1cc2c(cc1NC(=O)c1cc(C)nn1-c1ccccc1)OCO2	Jurkat NFkB inh 55 | Jurkat NFkB conf inactive
COc1ccc(OCC(=O)Nc2ccccc2N2CCCCC2)cc1	Jurkat NFkB inh 64 (no result: CHOP inh) | Jurkat NFkB conf inactive
O=C(Nc1cc(S(=O)(=O)N2CCCCCC2)ccc1OCC(F)(F)F)c1cnccn1	none (no result: CHOP inh)
COc1ccccc1NC(=S)N(Cc1ccco1)Cc1cc2cc(C)c(C)cc2[nH]c1=O	Jurkat NFkB inh 67 | Jurkat NFkB conf inactive
Cc1ccc2nc(-c3ccc(NC(=O)C(C)Sc4nncs4)cc3)sc2c1 (configuration not stated)	none (no result: CHOP inh) | Jurkat NFkB conf inactive
CC(C)C(=O)Nc1cc2c3c(c1)CCC(=O)N3CCC2	none (no result: CHOP inh)
CCCC(=O)NC(c1ccc(C(C)C)cc1)c1ccc2cccnc2c1O (configuration not stated)	Jurkat NFkB inh 59.8 (no result: CHOP inh, Gli-Sufu block) | Jurkat NFkB conf 80.9
O=c1cc(-c2ccccc2)[nH]c2cc(Cl)ccc12	Jurkat NFkB inh 65.2 | Jurkat NFkB conf 60.8
OCCCc1nc2n(n1)C(c1cccs1)C=C(c1ccc(Br)cc1)N2 (configuration not stated)	none (no result: Gli-Sufu block)
O=C(c1ccc(COc2ccccc2Cl)o1)N1CCN(c2ccccc2)CC1	none
O=C(O)c1ccc2c3n(nc2c1)-c1ccc(Cl)cc1CO3	Jurkat NFkB inh 59 (no result: CHOP inh) | Jurkat NFkB conf inactive
CC(C)NC(=O)c1ccc(N(Cc2ccccc2)S(C)(=O)=O)cc1	none (no result: CHOP inh)
CCN1C(=O)/C(=C2/C(=O)N3c4c(cc(OC(C)=O)cc42)C(C)=CC3(C)C)SC1=S	none
N=c1c(C(=O)NCc2ccc(F)cc2)cc2c(=O)n3ccccc3nc2n1Cc1ccco1	Jurkat NFkB inh 59 | Jurkat NFkB conf inactive
CN(C)c1ccc(/C=C(/C#N)C(=O)Nc2nc3c(s2)CCN(Cc2ccccc2)C3)cc1	none (no result: CHOP inh, 697 NFkB inh, UPR CHOP act, XBP1 UPR activ, Jurkat NFkB inh)
O=C(COc1ccc(Cl)cc1)N1CCN(C(=O)c2ccccc2F)CC1	none (no result: CHOP inh)
Cc1cccc(-c2noc(CCC(=O)Nc3ccccc3)n2)c1	none

Compound activity as filed in PubChem.
